ChEMBL document CHEMBL3994628, “Coumarin derivatives as potential antitumor agents: Growth inhibition, apoptosis induction and multidrug resistance reverting activity” (Eur J Med Chem, 2017)
Activity calls are given as the source filed them. The rule behind the calls is not given here.

Tests used:
LoVo/DX [1] = experiment: Induction of apoptosis in human LoVo/DX cells assessed as caspase-activation using DEVD as substrate at cytotoxic concentration after 24 hrs by fluorimetric assay; format: functional, cell-based
Summary of the method: (§1)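 After 24 h exposure at cytotoxic concentration, DEVD-hydrolysing caspase activity was measured fluorimetrically in cell extracts. Values are given as percentage increase over untreated control, set at 100%. Data are mean ± SD of at least three independent experiments.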

[2] = Growth inhibition of human LoVo/DX cells after 24 hrs by MTT assay; format: functional, cell-based
Summary of the method: (§2)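 Cells were plated at 2x10^4 cells/cm2 and grown in RPMI 1640 with 10% FBS and 2 mM glutamine at 37 °C. They were exposed for 24 h to 0.01-100 µM, diluted from a 10 mmol/L DMSO stock, in triplicate. MTT was then added at 0.2 mg/mL in PBS for 4 h and the formazan dissolved in DMSO. A540 was read and IC50 taken from the dose-response curve, mean ± SD. The ratio compares the IC50s of the two lines.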

LoVo [3] = experiment: Induction of apoptosis in human LoVo cells assessed as caspase-activation using DEVD as substrate at cytotoxic concentration after 24 hrs by fluorimetric assay relative to control; format: functional; summary of the method: as §1
Homo sapiens [4] = species on record: Homo sapiens; experiment: Inhibition of P-gp in human LoVo/DX cells assessed as reduction in Rhodamine123 efflux at 2.5 uM preincubated for 15 mins followed by Rhodamine123 addition measured after 1 hr by flow cytometry; format: cell-based
Summary of the method: (§3)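 LoVo/Dx cells at 3x10^5 cells/mL in serum-free, phenol red-free medium were preincubated at room temperature for 15 min at 2.5 or 10 µM. Rhodamine 123 was then added at 2 µM for 1 h at 37 °C in the dark. After a PBS wash, fluorescence was read by flow cytometry at 488 nm excitation and 530 nm emission. Mean control fluorescence was subtracted. Verapamil served as positive control. Data are mean ± SD of ≥3 experiments.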

Homo sapiens [5] = species on record: Homo sapiens; experiment: Substrate activity at P-gp in human LoVo/DX cells assessed as ATP consumption at 10 uM after 2 hrs by ATPlite assay; format: cell-based
LoVo/DX [6] = experiment: Cytotoxic activity against human LoVo/DX cells after 24 hrs by phase contrast microscopic method; format: functional, cell-based
Summary of the method: (§4)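 LoVo or LoVo/Dx cells were plated at 2x10^4 cells/cm2 in RPMI 1640 with 10% FBS and exposed for 24 h. Phase contrast microscopy was used to judge growth delay without cell death (cytostatic) or cell death, shown as floating cells (cytotoxic).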

Homo sapiens [7] = species on record: Homo sapiens; experiment: Inhibition of P-gp in human LoVo/DX cells assessed as reduction in Rhodamine123 efflux at 10 uM preincubated for 15 mins followed by Rhodamine123 addition measured after 1 hr by flow cytometry; format: cell-based; summary of the method: as §3
LoVo/DX [8] = experiment: Cytostatic activity against human LoVo/DX cells by phase contrast microscopic method; format: functional, cell-based; summary of the method: as §4
LoVo [9] = experiment: Growth inhibition of human LoVo cells after 24 hrs by MTT assay; format: functional, cell-based; summary of the method: as §2
LoVo [10] = experiment: Cytotoxic activity against human LoVo cells after 24 hrs by phase contrast microscopic method; format: functional, cell-based; summary of the method: as §4
LoVo [11] = experiment: Cytostatic activity against human LoVo cells by phase contrast microscopic method; format: functional, cell-based; summary of the method: as §4
LoVo [12] = experiment: Cell cycle arrest in human LoVo cells assessed as accumulation at G0/G1 phase after 24 hrs by propidium iodide staining based flow cytometry; format: functional
LoVo/DX [13] = experiment: Cell cycle arrest in human LoVo/DX cells assessed as accumulation at G0/G1 phase after 24 hrs by propidium iodide staining based flow cytometry; format: functional
Homo sapiens [14] = species on record: Homo sapiens; experiment: Inhibition of P-gp in human LoVo/DX cells assessed as reduction in Rhodamine123 efflux at 2.5 to 10 uM preincubated for 15 mins followed by Rhodamine123 addition measured after 1 hr by flow cytometry relative to verapamil; format: cell-based; summary of the method: as §3
[15] = Selectivity ratio of IC50 for human LoVo/DX cells to IC50 for human LoVo cells; format: functional; summary of the method: as §2
LoVo [16] = experiment: Cell cycle arrest in human LoVo cells assessed as accumulation at G2/M phase after 24 hrs by propidium iodide staining based flow cytometry; format: functional
LoVo/DX [17] = experiment: Cell cycle arrest in human LoVo/DX cells assessed as accumulation at S phase after 24 hrs by propidium iodide staining based flow cytometry; format: functional
LoVo [18] = experiment: Cell cycle arrest in human LoVo cells assessed as accumulation at G2/M phase at 3.5 to 7 uM after 24 hrs by propidium iodide staining based flow cytometry; format: functional
[19] = Selectivity ratio of IC50 for human LoVo cells to IC50 for human LoVo/DX cells; format: functional; summary of the method: as §2
[20] = Induction of apoptosis in human LoVo/DX cells assessed as caspase-activation using DEVD as substrate at cytotoxic concentration after 24 hrs by fluorimetric assay relative to sensitive LoVo cells; format: functional
LoVo/DX [21] = experiment: Cell cycle arrest in human LoVo/DX cells assessed as accumulation at G2/M phase at 3.6 uM after 24 hrs by propidium iodide staining based flow cytometry; format: functional
LoVo/DX [22] = experiment: Cell cycle arrest in human LoVo/DX cells assessed as accumulation at G0/G1 phase at 1.8 uM after 24 hrs by propidium iodide staining based flow cytometry; format: functional

Row | SMILES | IC50 (LoVo [9]) [µM] | IC50 [2] [µM] | P-gp inhibition (active/not active) (Homo sapiens [4]) | Activity (Homo sapiens [5]) | P-gp inhibition (active/not active) (Homo sapiens [7]) | further results
1 | COc1cc2c(cc1OC)CN(CC#C/C(C)=C/COc1ccc3ccc(=O)oc3c1)CC2 | 10.7 | 10.6 | Active | inactive | Active | Activity (LoVo/DX [1]): Active; Activity (LoVo [3]): 39%; Activity (LoVo/DX [6]): Active; Activity (LoVo/DX [8]): Active; Activity (LoVo [10]): Active; Activity (LoVo [11]): Active; Activity (LoVo [12]): Dose-dependent effect; Activity (LoVo/DX [13]): Dose-dependent effect
2 | CC(C)=CCOc1ccc2ccc(=O)oc2c1 [7-PRENYLOXYCOUMARIN] | 30 | 50.3 | Active | – | – | –
3 | COc1ccc(CCN(C)CC#C/C(C)=C/COc2ccc3ccc(=O)oc3c2)cc1OC | 40 | 15.4 | Active | inactive | Active | fold change (FC) (Homo sapiens [14]): 10
4 | C#C/C(C)=C/COc1ccc2ccc(=O)oc2c1 | 48 | 71.5 | inactive | – | – | –
5 | C/C(C#CCN1CCCCC1)=C\COc1ccc2ccc(=O)oc2c1 | 62 | 33 | Active | – | – | –
6 | C/C(C#CCN1CCC(n2c(=O)[nH]c3ccccc32)CC1)=C\COc1ccc2ccc(=O)oc2c1 | 2.5 | 5 | Active | Active | Active | Activity (LoVo/DX [1]): Active; Activity (LoVo [3]): 19%; Activity (LoVo/DX [6]): Active; Activity (LoVo/DX [8]): Active; Ratio IC50 [15]: 2; Activity (LoVo [16]): Dose-dependent effect; Activity (LoVo [10]): Active; Activity (LoVo [11]): Active; Activity (LoVo/DX [17]): Dose-dependent effect; Activity (LoVo [12]): Dose-dependent effect
7 | COc1ccc(CCN(C)CCCC(C#N)(c2ccc(OC)c(OC)c2)C(C)C)cc1OC (stereo not given) | – | – | – | Active | – | –

Further lines, with some results ahead:

Row | IC50 (LoVo [9]) [µM] | SMILES | IC50 [2] [µM] | P-gp inhibition (active/not active) (Homo sapiens [4]) | Activity (Homo sapiens [5]) | P-gp inhibition (active/not active) (Homo sapiens [7]) | further results
8 | 67.6 | C/C(C#CCN1CCN(Cc2ccccc2)CC1)=C\COc1ccc2ccc(=O)oc2c1 | 19.6 | Active | – | – | –
9 | 3.5 | C/C(C#CCN1CCN(C2c3ccccc3-c3ccccc32)CC1)=C\COc1ccc2ccc(=O)oc2c1 | 1.8 | Active | Active | inactive | Activity (LoVo [3]): 72%; Activity (LoVo [18]): Active; Ratio IC50 [19]: 2; Activity (LoVo/DX [6]): Active; Activity (LoVo/DX [8]): Active; fold change (FC) [20]: 3; Activity (LoVo/DX [21]): Active; Activity (LoVo/DX [22]): Active; Activity (LoVo [10]): Active; Activity (LoVo [11]): Active
10 | 41 | C/C(C#CCN1CCN(c2ccccc2)CC1)=C\COc1ccc2ccc(=O)oc2c1 | 12 | Active | – | – | –
11 | 47 | C/C(C#CCN1CCN(C(c2ccc(F)cc2)c2ccc(F)cc2)CC1)=C\COc1ccc2ccc(=O)oc2c1 | 60 | Active | Active | Active | –
